Experimental data reported in ChEMBL document CHEMBL1157391, “Apratoxin E, a cytotoxic peptolide from a guamanian collection of the marine cyanobacterium Lyngbya bouillonii” (J Nat Prod, 2008).
*1 amine or outer side, *2 acyl side, *3 side chain or, on linkers, in order; H or OH if unused. Where a SMILES comes first, the peptide text is derived from it. Bridges are numbered along the chain shown (N, C = ends). Roman numbers before positions name the chains, in order. [ ]: non-standard residue; d: D form. Actinocin(1to9) = Cc1c2oc3c(C)ccc(C(=O)[*:2])c3nc-2c(C(=O)[*:1])c(N)c1=O; NMeV = CN[C@H](C(=O)O)C(C)C; Sar = CNCC(=O)O

Key:
Assay type in all cases: functional, cell-based
HT-29 = experiment: Antiproliferative activity against human HT29 cells after 48 hrs by MTT assay; settings: HT-29, 48 h
Procedure, shortened: (§1)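 Cells grown in high-glucose DMEM with 10% FBS at 37 °C under humidified 5% CO2. Seeded in 96-well plates at 10 000 (HT29), 3000 (HeLa) or 5000 (U2OS) cells per well. Treated 24 h later with a concentration series; solvent controls were 1% EtOH or 1% DMSO. Viability read by MTT after 48 h incubation.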

HeLa = experiment: Antiproliferative activity against human HeLa cells after 48 hrs by MTT assay; procedure, shortened: as §1
U2OS = experiment: Antiproliferative activity against human U2OS cells after 48 hrs by MTT assay; procedure, shortened: as §1

| SMILES | IC50 (HT-29) [nM] | IC50 (HeLa) [nM] | IC50 (U2OS) [nM] |
| --- | --- | --- | --- |
| CC[C@H](C)[C@H]1C(=O)N2CCC[C@H]2C(=O)O[C@H](C(C)(C)C)C[C@@H](C)C[C@H](O)[C@H](C)C2=N[C@@H](/C=C(\C)C(=O)N[C@@H](Cc3ccc(OC)cc3)C(=O)N(C)[C@@H](C)C(=O)N1C)CS2 [APRATOXIN A] | 1.4 | 10 | 10 |
| CC[C@H](C)[C@H]1C(=O)N2CCC[C@H]2C(=O)O[C@H](C(C)(C)C)C[C@@H](C)C/C=C/C2=N[C@@H](CCC(=O)N[C@@H](Cc3ccc(OC)cc3)C(=O)N(C)[C@@H](C)C(=O)N1C)CS2 [APRATOXIN E] | 21 | 72 | 59 |
| Cc1c2oc3c(C)ccc(C(=O)N[C@@H]4C(=O)N[C@H](C(C)C)C(=O)N5CCC[C@H]5C(=O)N(C)CC(=O)N(C)[C@@H](C(C)C)C(=O)O[C@@H]4C)c3nc-2c(C(=O)N[C@@H]2C(=O)N[C@H](C(C)C)C(=O)N3CCC[C@H]3C(=O)N(C)CC(=O)N(C)[C@@H](C(C)C)C(=O)O[C@@H]2C)c(N)c1=O [DACTINOMYCIN] (I: T[dV]P[Sar][NMeV] / II: T[dV]P[Sar][NMeV]; ester I:1-I:C, II:1-II:C; linker I:N-II:N via Actinocin(1to9)) | 2.9 | 0.4 | 3.2 |
| CC[C@H](C)[C@H]1C(=O)N2CCC[C@H]2C(=O)O[C@H](C(C)(C)C)C[C@@H](C)C/C=C(\C)C2=N[C@@H](/C=C(\C)C(=O)N[C@@H](Cc3ccc(OC)cc3)C(=O)N(C)[C@@H](C)C(=O)N1C)CS2 [E-DEHYDROAPRATOXIN A] | 41 | 121 | 160 |
| CC(=O)O[C@H]1C(=O)[C@@]2(C)[C@H]([C@H](OC(=O)c3ccccc3)[C@]3(O)C[C@H](OC(=O)[C@H](O)[C@@H](NC(=O)c4ccccc4)c4ccccc4)C(C)=C1C3(C)C)[C@]1(OC(C)=O)CO[C@@H]1C[C@@H]2O [PACLITAXEL] | 1.9 | 1.5 | 24 |
